Two molecules from ChEMBL document CHEMBL3425495, “Perturbation of the c-Myc-Max protein-protein interaction via synthetic α-helix mimetics” (J Med Chem, 2015) can be followed below.

As a reminder, the IC50 is the midpoint of a concentration-inhibition curve. As a reminder, the Kd is the concentration at which binding is half-saturated.

Active and inactive are the calls of the source. The calls are words filed in the database; no cut-off is given here.

Experiment [1] deals with T1, c-Myc/Max (Homo sapiens, UniProt P01106+P61244). As to conditions: 6.3 to 50 uM.
T1 sequence (P01106 whole entry): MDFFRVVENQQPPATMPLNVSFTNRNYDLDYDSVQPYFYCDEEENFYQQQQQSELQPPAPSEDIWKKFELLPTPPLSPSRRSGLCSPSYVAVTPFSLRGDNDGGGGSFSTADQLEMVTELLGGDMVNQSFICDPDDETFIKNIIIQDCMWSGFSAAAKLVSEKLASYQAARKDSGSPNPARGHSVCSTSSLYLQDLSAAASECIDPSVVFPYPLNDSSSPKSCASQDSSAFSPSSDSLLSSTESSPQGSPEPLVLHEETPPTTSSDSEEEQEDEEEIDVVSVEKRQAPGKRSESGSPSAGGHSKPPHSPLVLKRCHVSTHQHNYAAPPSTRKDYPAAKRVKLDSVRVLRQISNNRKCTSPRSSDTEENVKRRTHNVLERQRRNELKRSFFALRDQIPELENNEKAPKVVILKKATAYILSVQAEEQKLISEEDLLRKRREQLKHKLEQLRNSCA
T1 sequence (P61244 whole entry): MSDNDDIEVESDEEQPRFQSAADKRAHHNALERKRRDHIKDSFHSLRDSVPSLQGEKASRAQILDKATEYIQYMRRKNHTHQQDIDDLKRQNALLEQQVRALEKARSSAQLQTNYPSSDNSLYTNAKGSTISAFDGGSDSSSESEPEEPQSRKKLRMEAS
Another experiment has as its system NCI-H460. Kind of experiment: Induction of neutral lipid accumulation in human H460 cells assessed as ratio of mean florescent intensity of compound treated to control cells at 40 uM after 48 hrs by flow cytometry. It counts as functional. The essentials: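 Sub-confluent H460 cells given compound 48 h; trypsinised, washed, stained 30 min at ambient temperature with BODIPY […]/503 (stock 50 µg/ml, 0.9 ml added to 0.1 ml cells); flow cytometry of ≥10⁴ events; mean fluorescence of treated over untreated cells; biological triplicates, ± one standard error.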
In general terms: In flow cytometry, cells or beads pass a laser one at a time.

Experiment [2] has as its target T1, c-Myc/Max. To be noted: 6.3 to 50 uM. This is another data set of the same source.
A further experiment deals with Daudi. Kind of experiment: Antiproliferative activity against c-Myc-overexpressing human Daudi cells after 3 days by MTT assay. As to conditions: 72 h. It counts as functional, cell-based. The essentials: (§1)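 Cells at >90% viability seeded at 2×10³ cells/well in fresh growth medium with 10-point serial dilutions of compound; 3-day incubation; viability by MTT, relative to untreated cells; each point in at least triplicate; IC50 from dose–response. HO15.19-wt-Myc are myc−/− rat fibroblasts with c-Myc restored by stable retroviral transduction.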
Background: Tetrazolium assays rely on reduction of a dye to a coloured formazan, in cell work by metabolically active cells.

Experiment [3] in a line: Antiproliferative activity against rat HO15.19-wt-Myc cells after 3 days by MTT assay. As to conditions: HO15.19, 72 h. It is filed as functional, cell-based. In short, it runs like this: as §1
Experiment [4] deals with T1, c-Myc/Max. Kind of experiment: Disruption of human recombinant c-Myc-Max(S)/DNA (unknown origin) binding assessed as complex level at 100 uM by electrophoretic mobility shift assay relative to control. It is filed as protein-complex assay. The essentials:
(§2)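 Recombinant c-Myc 353–437 bHLH-ZIP with full-length Max(S), or Max(L) alone, from E. coli (His₆ removed by TEV), each 30 nM, with 30 nM HEX-labelled double-stranded oligonucleotide bearing a c-Myc site; buffer 1× PBS pH 7.3, 1 mM EDTA, 0.1% NP40, 5% glycerol, 1 mM DTT, 400 µg/mL BSA; complex level relative to DMSO control; three independent EMSAs.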
(A gel shift assay detects complexes by their altered migration in electrophoresis.)

A short description of experiment [5]: Antiproliferative activity against human ANBL-6 cells after 3 days by MTT assay. It counts as functional, cell-based. To be noted: ANBL-6, 72 h. In short, it runs like this:
as §1

Experiment [6] has as its target T1, c-Myc/Max. Kind of experiment: Induction of dissociation of […]-Max in human HL60 cells at 10 to 30 uM after 6 hrs by Co-immunoprecipitation (Co-IP) assay. It counts as cell-based. To be noted: HL-60. In short, it runs like this: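 About 5×10⁶ HL60 cells exposed 6 h to compound or DMSO; lysed in IP buffer; 300 µg cleared lysate immunoprecipitated overnight at 4 °C with anti-Max (1:200) and protein G-Sepharose; 10% SDS-PAGE, immunoblot with anti-c-Myc 9E10 (1:1000); input lysate kept for comparison.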

A short description of experiment [7]: Antiproliferative activity against human KJON cells after 3 days by MTT assay. It counts as functional, cell-based. To be noted: 72 h. The essentials:
as §1

Experiment [8] can be described thus: Cell cycle arrest in human HL60 cells assessed as accumulation at G2/M phase at 10 uM after 24 hrs by propidium iodide staining-based flow cytometric analysis (reference value: 10.3%). As to conditions: HL-60. It counts as functional.
A short description of experiment [9]: Antiproliferative activity against human INA-6 cells after 3 days by MTT assay. To be noted: INA-6, 72 h. It is filed as functional, cell-based. In short, it runs like this: as §1
The nature of experiment [10]: Cell cycle arrest in human HL60 cells assessed as accumulation at G2/M phase at 15 uM after 24 hrs by propidium iodide staining-based flow cytometric analysis (reference value: 10.3%). To be noted: HL-60. It is filed as functional.
Experiment [11] can be described thus: Cell cycle arrest in human HL60 cells assessed as accumulation at S phase at 15 uM after 24 hrs by propidium iodide staining-based flow cytometric analysis (reference value: 58.4%). It counts as functional. To be noted: HL-60.
Experiment [12] in a line: Cell cycle arrest in human HL60 cells assessed as accumulation at G0/G1 phase at 10 uM after 24 hrs by propidium iodide staining-based flow cytometric analysis (reference value: 31.2%). It counts as functional. To be noted: HL-60.
For experiment [13], the target named is Nuclear factor NF-kappa-B complex (Homo sapiens) (UniProt Q00653+P19838+Q04206). As to the kind of experiment: Inhibition of NFkappaB binding site (unknown origin) expressed in human HeLa cells assessed as inhibition of luciferase after 6 hrs. It is filed as cell-based. The essentials:
(§3)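 HeLa cells stably carrying a labile luciferase under a minimal promoter with triplicated c-Myc or NF-κB sites, methotrexate-amplified; 10⁶ cells seeded, next day compound for 6 h; lysates assayed in triplicate, normalised to protein, background (mutant-site line) subtracted, expressed relative to untreated cells (100%); mean ± 1 standard error.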

Experiment [14] in a line: Antiproliferative activity against human H460 cells after 3 days by MTT assay. It counts as functional, cell-based. To be noted: NCI-H460, 72 h. In short, it runs like this: as §1
Experiment [15] in a line: Cell cycle arrest in human HL60 cells assessed as accumulation at G0/G1 phase at 15 uM after 24 hrs by propidium iodide staining-based flow cytometric analysis (reference value: 31.2%). As to conditions: HL-60. It counts as functional.
The nature of experiment [16]: Antiproliferative activity against human JJN-3 cells after 3 days by MTT assay. It is filed as functional, cell-based. As to conditions: JJN-3, 72 h. The essentials:
as §1

Another experiment relates to HeLa. As to the kind of experiment: Antiproliferative activity against human HeLa cells after 3 days by MTT assay. It is filed as functional, cell-based. To be noted: 72 h. In short, it runs like this:
as §1

Experiment [17] has as its target T1, c-Myc/Max. Kind of experiment: Binding affinity to human recombinant 15N labeled c-Myc-Max(S) heterodimer assessed as chemical shift up to 100 uM by NMR spectroscopy. It counts as protein-complex assay.
Experiment [18] is described as follows: Cell cycle arrest in human HL60 cells assessed as accumulation at S phase at 10 uM after 24 hrs by propidium iodide staining-based flow cytometric analysis (reference value: 58.4%). It counts as functional. As to conditions: HL-60.
For experiment [19], the target named is T1, c-Myc/Max. Kind of experiment: Disruption of human recombinant c-Myc-Max/DNA (unknown origin) binding assessed as complex level by electrophoretic mobility shift assay relative to control. It is filed as protein-complex assay. In short, it runs like this:
as §2

Experiment [20] concerns the target T1, c-Myc/Max. Kind of experiment: Inhibition of heterodimerization of human recombinant His-tagged c-Myc-Max(S) compound treated for 20 mins with c-Myc and followed by added Max(S) at 3.1 to 50 uM after 30 mins by SPR analysis in presence of biotinylated E-box-containing oligonucleotides. It counts as protein-complex assay.
For experiment [21], the target named is T1, c-Myc/Max. Kind of experiment: Inhibition of human recombinant His-tagged c-Myc-Max(S) heterodimer binding to DNA at 3.1 to 50 uM after 30 mins by SPR analysis in presence of biotinylated E-box-containing oligonucleotides. It is filed as protein-complex assay.
Another experiment concerns HEK293. Kind of experiment: Antiproliferative activity against human HEK293 cells after 3 days by MTT assay. It counts as functional, cell-based. To be noted: HEK293, 72 h. The essentials: as §1
The nature of experiment [22]: Antiproliferative activity against human U266 cells after 3 days by MTT assay. It counts as functional, cell-based. As to conditions: U-266, 72 h. In short, it runs like this: as §1
The target of experiment [23] is Myc proto-oncogene protein (Homo sapiens) (UniProt P01106). Kind of experiment: Inhibition of wild type c-Myc binding site (unknown origin) expressed in human HeLa cells assessed as inhibition of luciferase after 6 hrs. It is filed as cell-based. In short, it runs like this:
as §3

Experiment [24] in a line: Antiproliferative activity against human IH-1 cells after 3 days by MTT assay. To be noted: IH-1, 72 h. It counts as functional, cell-based. The essentials:
as §1

The target in experiment [25] is Protein max (Homo sapiens) (UniProt P61244). As to the kind of experiment: Binding affinity to human recombinant 15N labeled Max(S) homodimer assessed as chemical shift up to 100 uM by NMR spectroscopy.
Protein max (Homo sapiens), sequence (P61244 whole entry): as above

Myc proto-oncogene protein (Homo sapiens), sequence (P01106 whole entry): as the sequence (P01106 whole entry) above
Nuclear factor NF-kappa-B complex (Homo sapiens), sequence (P19838 whole entry, looked up): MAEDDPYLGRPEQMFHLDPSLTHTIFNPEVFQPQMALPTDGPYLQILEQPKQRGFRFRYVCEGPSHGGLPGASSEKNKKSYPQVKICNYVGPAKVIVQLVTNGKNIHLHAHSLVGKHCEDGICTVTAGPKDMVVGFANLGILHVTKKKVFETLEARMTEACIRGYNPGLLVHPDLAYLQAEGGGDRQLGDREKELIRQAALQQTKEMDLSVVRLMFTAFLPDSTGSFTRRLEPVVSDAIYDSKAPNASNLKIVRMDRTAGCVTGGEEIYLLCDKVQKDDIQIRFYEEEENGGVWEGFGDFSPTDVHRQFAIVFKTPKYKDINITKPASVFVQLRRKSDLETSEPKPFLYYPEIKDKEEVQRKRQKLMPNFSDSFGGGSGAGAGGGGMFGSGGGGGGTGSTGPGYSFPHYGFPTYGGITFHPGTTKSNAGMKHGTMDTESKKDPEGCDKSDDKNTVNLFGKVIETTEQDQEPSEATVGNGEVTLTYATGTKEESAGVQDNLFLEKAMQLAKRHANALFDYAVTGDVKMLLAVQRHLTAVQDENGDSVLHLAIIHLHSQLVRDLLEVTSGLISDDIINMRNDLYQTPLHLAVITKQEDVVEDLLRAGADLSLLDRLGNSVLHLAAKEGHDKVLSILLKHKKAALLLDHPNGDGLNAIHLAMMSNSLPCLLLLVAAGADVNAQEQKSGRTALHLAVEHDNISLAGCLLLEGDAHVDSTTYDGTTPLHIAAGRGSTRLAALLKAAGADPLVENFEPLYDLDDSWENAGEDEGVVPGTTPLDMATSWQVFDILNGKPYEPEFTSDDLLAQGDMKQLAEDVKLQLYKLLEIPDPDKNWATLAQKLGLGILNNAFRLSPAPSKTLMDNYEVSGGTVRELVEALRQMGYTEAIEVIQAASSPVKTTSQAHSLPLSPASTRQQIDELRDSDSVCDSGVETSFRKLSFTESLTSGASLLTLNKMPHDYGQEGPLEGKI
Nuclear factor NF-kappa-B complex (Homo sapiens), sequence (Q00653 whole entry, looked up): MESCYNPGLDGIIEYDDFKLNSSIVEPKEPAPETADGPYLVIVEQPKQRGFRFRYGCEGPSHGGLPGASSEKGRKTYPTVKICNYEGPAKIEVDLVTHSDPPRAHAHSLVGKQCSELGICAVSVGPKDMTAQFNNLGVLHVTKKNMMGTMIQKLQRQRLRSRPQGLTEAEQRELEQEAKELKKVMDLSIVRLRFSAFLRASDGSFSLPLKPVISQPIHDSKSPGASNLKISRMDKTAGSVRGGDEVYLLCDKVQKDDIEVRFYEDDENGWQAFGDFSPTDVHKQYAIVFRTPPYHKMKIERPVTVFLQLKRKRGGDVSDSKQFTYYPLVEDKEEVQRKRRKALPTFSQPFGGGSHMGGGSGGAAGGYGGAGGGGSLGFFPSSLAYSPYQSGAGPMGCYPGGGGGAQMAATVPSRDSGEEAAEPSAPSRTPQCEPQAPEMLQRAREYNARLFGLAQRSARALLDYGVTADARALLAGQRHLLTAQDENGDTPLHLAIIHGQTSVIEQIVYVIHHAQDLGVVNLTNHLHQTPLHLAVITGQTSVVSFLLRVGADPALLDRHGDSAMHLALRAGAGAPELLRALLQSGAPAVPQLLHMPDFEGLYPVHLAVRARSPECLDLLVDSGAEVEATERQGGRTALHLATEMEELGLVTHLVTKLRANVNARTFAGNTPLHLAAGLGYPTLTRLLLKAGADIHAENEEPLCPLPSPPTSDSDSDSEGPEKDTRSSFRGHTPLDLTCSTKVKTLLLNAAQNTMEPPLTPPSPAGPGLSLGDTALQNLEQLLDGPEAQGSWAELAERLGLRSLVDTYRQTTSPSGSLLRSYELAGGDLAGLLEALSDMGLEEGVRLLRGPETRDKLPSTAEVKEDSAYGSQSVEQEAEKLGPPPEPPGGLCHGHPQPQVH
Nuclear factor NF-kappa-B complex (Homo sapiens), sequence (Q04206 whole entry, looked up): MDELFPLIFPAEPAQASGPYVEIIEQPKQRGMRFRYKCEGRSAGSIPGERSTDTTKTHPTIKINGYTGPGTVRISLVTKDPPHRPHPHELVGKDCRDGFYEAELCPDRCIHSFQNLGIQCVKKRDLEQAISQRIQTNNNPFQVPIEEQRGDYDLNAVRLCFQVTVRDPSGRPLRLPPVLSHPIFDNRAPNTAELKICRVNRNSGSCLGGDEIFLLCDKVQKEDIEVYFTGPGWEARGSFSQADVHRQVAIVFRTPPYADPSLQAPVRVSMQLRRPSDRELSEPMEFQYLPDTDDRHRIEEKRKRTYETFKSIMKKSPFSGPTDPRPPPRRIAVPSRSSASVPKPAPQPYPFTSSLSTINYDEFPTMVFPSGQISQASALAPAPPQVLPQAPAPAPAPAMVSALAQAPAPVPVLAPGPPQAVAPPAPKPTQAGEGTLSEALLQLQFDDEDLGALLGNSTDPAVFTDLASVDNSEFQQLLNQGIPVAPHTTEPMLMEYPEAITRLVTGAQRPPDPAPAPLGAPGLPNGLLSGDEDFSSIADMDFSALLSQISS

With `O=[N+]([O-])c1ccc(Nc2ccccc2-c2ccccc2)c2nonc12`, the inhibition result on c-Myc/Max [1] and on c-Myc/Max [2] was “Active” in each case. Further, the Ratio in the experiment on NCI-H460 came to 1.4.
As for `CC(C)COc1cc(C(=O)O)ccc1NC(=O)c1ccc([N+](=O)[O-])c(OCc2cccc3ccccc23)c1`, the 50% inhibitory concentration (IC50) was determined as 9.5 µM in the experiment with Daudi; 14.1 µM in [3]; 35.6 µM in experiment [5]; 23 µM in experiment [7]; 18.1 µM in experiment [9]; 15.9 µM in experiment [14]. For the same molecule, the IC50 in experiment [16] was 15.7 µM; in the experiment on HeLa, 10.8 µM; at c-Myc/Max [19], 11.6 µM; with HEK293, 10.4 µM; in experiment [22] it was 46 µM; in experiment [24], 20.6 µM. Further, the Activity turned out to be 0% on c-Myc/Max [4]; 0.77% in [8]; 5.64% in [10]; 23.3% in [11]; 51.4% in experiment [12]; 71% in experiment [15]. Also, the Activity in experiment [18] was 47.9%. Also, the outcome (on c-Myc/Max [6]; in [25]) was inactive. The inhibition entry in [13] was “inactive”. Moreover, the Kd at c-Myc/Max [17] came out at 13 µM. The inhibition result on c-Myc/Max [20] and on c-Myc/Max [21] was “Active” each time. Further, the inhibition entry in experiment [23] was “Dose-dependent effect”.
